Reference: the array DNA melting data of Ke et al. (doi:10.1101/2024.01.08.574731)

Key:
[1] = melting temperature; fluorescence melt of hairpins on a sequencing array, two-state fit, raised by 9.35 °C to match UV melts; settings: sodium 0.088 M
How it was run: (§1)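 Hairpins were imaged by Cy3 fluorescence on a sequenced MiSeq flow cell with annealed Cy3 and quencher oligos, in 50 mM Na-HEPES pH 8.0, 25 mM NaCl, in 2.5 °C steps up to 60 °C. Bootstrapped two-state fits of normalised signals gave melting temperature and folding enthalpy. Four replicates were combined by inverse variance, and fitted temperatures were raised by 9.35 °C to match UV melts.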

[2] = folding enthalpy; higher = less favourable; fluorescence melt of hairpins on a sequencing array, two-state fit; settings: sodium 0.088 M
How it was run: as §1

GCCTGGCGAAAGCAAAGC ((.(.((....)).).))
Tm [1]: 31.6 °C
folding enthalpy [2]: -9.2 kcal/mol

GGTGAGGAAACTCACC ((((((....))))))
Tm [1]: 61.6 °C
folding enthalpy [2]: -35 kcal/mol

GATCTGGTGGCAGATC ((((((....))))))
Tm [1]: 50.1 °C
folding enthalpy [2]: -33.9 kcal/mol

GTGATCGAAAGATATCAC ((((((....)))..)))
Tm [1]: 34.5 °C
folding enthalpy [2]: -18 kcal/mol

GCGCTTGGAAACGAGCGC (((((.(....).)))))
Tm [1]: 63.8 °C
folding enthalpy [2]: -52.1 kcal/mol

GCAACGCGAAAGCACTGC (((..((....))..)))
Tm [1]: 41.4 °C
folding enthalpy [2]: -11.4 kcal/mol

GATCATTTTCATGATC ((((((....))))))
Tm [1]: 47.6 °C
folding enthalpy [2]: -31.1 kcal/mol

GGTACAGGAAACTGCACC (((.(((....))).)))
Tm [1]: 44.2 °C
folding enthalpy [2]: -32.5 kcal/mol

GTTTGACGAAAGTCTAAC (((.(((....))).)))
Tm [1]: 47.7 °C
folding enthalpy [2]: -25 kcal/mol

GTCGCGGGAAACCGTGAC (((.(((....))).)))
Tm [1]: 59.8 °C
folding enthalpy [2]: -35.2 kcal/mol

GAACACGAAAGTGAGTTC ((((((....)))..)))
Tm [1]: 35.7 °C
folding enthalpy [2]: -16.4 kcal/mol

GAGTACGGAAACGTACCC (.(((((....))))).)
Tm [1]: 42.2 °C
folding enthalpy [2]: -15.5 kcal/mol

GATCAGGTGCTGATC ((((((...))))))
Tm [1]: 48.6 °C
folding enthalpy [2]: -39 kcal/mol

GAAACAGGAAACTGTTCC (.(((((....))))).)
Tm [1]: 35.3 °C
folding enthalpy [2]: -14.9 kcal/mol

GATCCAACTTTGGATC ((((((....))))))
Tm [1]: 51 °C
folding enthalpy [2]: -43.3 kcal/mol

GTGCGCGAAAGCGCCCAC ((((((....)))..)))
Tm [1]: 43.3 °C
folding enthalpy [2]: -6.88 kcal/mol

GCCCTACGAAAGTACGGC (((.(((....))).)))
Tm [1]: 46.2 °C
folding enthalpy [2]: -27.3 kcal/mol

GATTGGACGAAAGTCATC (((..(((....))))))
Tm [1]: 27 °C
folding enthalpy [2]: -10.5 kcal/mol

GTTTTCGGAAACGAAAAC (((((((....)))))))
Tm [1]: 58.5 °C
folding enthalpy [2]: -42.6 kcal/mol

GTCCCCGAAAGGGCGAC ((((((....))).)))
Tm [1]: 52.7 °C
folding enthalpy [2]: -20.8 kcal/mol

GTGGTGGGAAACCGCTAC ((.(.((....)).).))
Tm [1]: 46.7 °C
folding enthalpy [2]: -19.3 kcal/mol

GATGCCGAAAGGCAAATC ((((((....)))..)))
Tm [1]: 35.4 °C
folding enthalpy [2]: -10.4 kcal/mol

GATCAGTCTCTGATC ((((((...))))))
Tm [1]: 50.7 °C
folding enthalpy [2]: -40.3 kcal/mol

AGGGAGAAATCCCT (((((....)))))
Tm [1]: 42 °C
folding enthalpy [2]: -18.6 kcal/mol

GAATAACCGAAAGGTTTC (((..(((....))))))
Tm [1]: 25.6 °C
folding enthalpy [2]: -15.1 kcal/mol

GATCGGTCACCGATC ((((((...))))))
Tm [1]: 55.8 °C
folding enthalpy [2]: -36.2 kcal/mol

GCCTCGCGAAAGCGCAGC ((..(((....)))..))
Tm [1]: 39.8 °C
folding enthalpy [2]: -9.54 kcal/mol

GATCGTCCCGACGATC ((((((....))))))
Tm [1]: 59.8 °C
folding enthalpy [2]: -43.2 kcal/mol

GATCAACATATTGATC ((((((....))))))
Tm [1]: 42.6 °C
folding enthalpy [2]: -30.2 kcal/mol

GGGTAGTCGAAAGACCCC (((..(((....))))))
Tm [1]: 45.4 °C
folding enthalpy [2]: -20.5 kcal/mol

GATCGCACGGGCGATC ((((((....))))))
Tm [1]: 67.1 °C
folding enthalpy [2]: -30.9 kcal/mol

GGGCCTCGAAAGAGTCCC (((.(((....))).)))
Tm [1]: 54.2 °C
folding enthalpy [2]: -40.7 kcal/mol

GGCCTAGGAAACTAGGCC (((((((....)))))))
Tm [1]: 68.6 °C
folding enthalpy [2]: -32.8 kcal/mol

GATCAAGTAGTTGATC ((((((....))))))
Tm [1]: 46.7 °C
folding enthalpy [2]: -31.6 kcal/mol

GGCTTGGGAAACTAGGCC (((.(.(....).).)))
Tm [1]: 39.4 °C
folding enthalpy [2]: -28.4 kcal/mol

GCCTGTGGAAACATGGGC (((..((....))..)))
Tm [1]: 47.4 °C
folding enthalpy [2]: -29.4 kcal/mol

GGCATACCGAAAGGTGCC (((..(((....))))))
Tm [1]: 53.3 °C
folding enthalpy [2]: -39.5 kcal/mol

GTGAGGGGAAACCTTCGC (.((.((....)).)).)
Tm [1]: 33.6 °C
folding enthalpy [2]: -21.5 kcal/mol

GCTGAAGCGAAAGCTAGC (((..(((....))))))
Tm [1]: 44.6 °C
folding enthalpy [2]: -18.6 kcal/mol

GGAACTCCGAAAGGATCC (((..(((....))))))
Tm [1]: 27 °C
folding enthalpy [2]: -7.77 kcal/mol

GGTATTGGAAACAGTACC ((((.((....)).))))
Tm [1]: 39.6 °C
folding enthalpy [2]: -32.2 kcal/mol

GGTACTCCGAAAGGAACC (((..(((....))))))
Tm [1]: 25.4 °C
folding enthalpy [2]: -9.52 kcal/mol

GGCAATCGAAAGATGGCC (((.(((....))).)))
Tm [1]: 57.8 °C
folding enthalpy [2]: -41.9 kcal/mol

GTTCGACGAAAGTCAAAC (((.(((....))).)))
Tm [1]: 41.7 °C
folding enthalpy [2]: -21.3 kcal/mol

GGCGTATCGAAAGATGCC (((..(((....))))))
Tm [1]: 47.9 °C
folding enthalpy [2]: -22.5 kcal/mol

GAACCAGGAAACTGGTTC (((((((....)))))))
Tm [1]: 62 °C
folding enthalpy [2]: -45.1 kcal/mol

GTTAATGGAAACATTGAC ((.((((....)))).))
Tm [1]: 37.3 °C
folding enthalpy [2]: -26.1 kcal/mol

GGTATTCCGAAAGGAACC (((..(((....))))))
Tm [1]: 29.4 °C
folding enthalpy [2]: -12.8 kcal/mol

GGACCAGGAAACTGACCC ((..(((....)))..))
Tm [1]: 23.5 °C
folding enthalpy [2]: -10.6 kcal/mol

GTCGTACGAAAGTAGAC (((.(((....))))))
Tm [1]: 52 °C
folding enthalpy [2]: -32.4 kcal/mol

GATCAGCCTGCTGATC ((((((....))))))
Tm [1]: 64.1 °C
folding enthalpy [2]: -41.5 kcal/mol

GAGTCCGAAAGGAACTC ((((((....))).)))
Tm [1]: 50.7 °C
folding enthalpy [2]: -27.7 kcal/mol

GCGGGCTGCCGC ((((....))))
Tm [1]: 60.9 °C
folding enthalpy [2]: -19.5 kcal/mol

GGATTCCGAAAGGAGTCC (((.(((....))).)))
Tm [1]: 55.6 °C
folding enthalpy [2]: -41.6 kcal/mol

GCTCCTCGAAAGAGCAGC (((.(((....))).)))
Tm [1]: 40.6 °C
folding enthalpy [2]: -21.5 kcal/mol

GATCGGAACGCCGATC ((((((....))))))
Tm [1]: 54.7 °C
folding enthalpy [2]: -41.2 kcal/mol

GCCCAGGGAAACCTGGAC (.(((((....))))).)
Tm [1]: 49.4 °C
folding enthalpy [2]: -13.4 kcal/mol

GCATTCGAAAGAATGC ((((((....))))))
Tm [1]: 69.2 °C
folding enthalpy [2]: -28.3 kcal/mol

GGGTCTGGAAACAGGTCC ((..(((....)))..))
Tm [1]: 39.9 °C
folding enthalpy [2]: -27.8 kcal/mol

GCGGAGCGAAAGCTATGC ((..(((....)))..))
Tm [1]: 44.5 °C
folding enthalpy [2]: -16.5 kcal/mol

GTATTCGGAAACGAATGC (.(((((....))))).)
Tm [1]: 48.6 °C
folding enthalpy [2]: -29.1 kcal/mol

GCTGCAGCGAAAGCTAGC (((..(((....))))))
Tm [1]: 48.7 °C
folding enthalpy [2]: -11.9 kcal/mol

GTCGAGCGAAAGCTAGAC (((.(((....))).)))
Tm [1]: 60.5 °C
folding enthalpy [2]: -33.5 kcal/mol

GCCATGCGAAAGCAGGC (((.(((....))))))
Tm [1]: 64.4 °C
folding enthalpy [2]: -21.8 kcal/mol

GCTGCGCGAAAGCCCGGC ((.(.((....)).).))
Tm [1]: 44.1 °C
folding enthalpy [2]: -17.5 kcal/mol

GCGTTACAACGC ((((....))))
Tm [1]: 58.6 °C
folding enthalpy [2]: -26.4 kcal/mol

GGTGCGGGAAACTGCGCC ((.((.(....).)).))
Tm [1]: 52.7 °C
folding enthalpy [2]: -49.1 kcal/mol

GCCTACGAAAGTACGGGC ((((((....)))..)))
Tm [1]: 46.3 °C
folding enthalpy [2]: -27.2 kcal/mol

GTTAGCCGAAAGGCGAAC (((.(((....))).)))
Tm [1]: 57.6 °C
folding enthalpy [2]: -20.5 kcal/mol

GATCACGGTCGTGATC ((((((....))))))
Tm [1]: 60.7 °C
folding enthalpy [2]: -39.6 kcal/mol

GTCACTTCGAAAGAAGAC (((..(((....))))))
Tm [1]: 26.7 °C
folding enthalpy [2]: -8.67 kcal/mol

GGGTCTGGAAACGGACTC (.(((.(....).))).)
Tm [1]: 37.5 °C
folding enthalpy [2]: -28.3 kcal/mol

GTTTTTACGAAAGTAAAC (((..(((....))))))
Tm [1]: 29.9 °C
folding enthalpy [2]: -17.1 kcal/mol

GCCTGCGAAAGCAACGGC ((((((....)))..)))
Tm [1]: 52.8 °C
folding enthalpy [2]: -23.6 kcal/mol

GGGTCAGGAAACTGACTC (.(((((....))))).)
Tm [1]: 51.8 °C
folding enthalpy [2]: -30.7 kcal/mol

GCATCGCGAAAGCGAAGC ((.((((....)))).))
Tm [1]: 61.3 °C
folding enthalpy [2]: -19.1 kcal/mol

GGTGTCGGAAACGACGCC ((.((((....)))).))
Tm [1]: 64.5 °C
folding enthalpy [2]: -28.6 kcal/mol

GCGGTGCGAAAGCAATGC ((..(((....)))..))
Tm [1]: 59 °C
folding enthalpy [2]: -29.2 kcal/mol

GGTTGTACGAAAGTAACC (((..(((....))))))
Tm [1]: 38 °C
folding enthalpy [2]: -20.9 kcal/mol

GCGTAGCGAAAGCTCGGC ((..(((....)))..))
Tm [1]: 39.9 °C
folding enthalpy [2]: -7.84 kcal/mol

GCTTGCGGAAACGCAAAC (.(((((....))))).)
Tm [1]: 44.6 °C
folding enthalpy [2]: -12.4 kcal/mol

GTCGCTCGAAAGAGTGAC (((.(((....))).)))
Tm [1]: 62.6 °C
folding enthalpy [2]: -43.3 kcal/mol

GATCCGAATGCGGATC ((((((....))))))
Tm [1]: 54.1 °C
folding enthalpy [2]: -37.8 kcal/mol

GTTGTCGAAAGACAAAAC ((((((....)))..)))
Tm [1]: 36.9 °C
folding enthalpy [2]: -13.6 kcal/mol

GCTAAACGAAAGTTAAGC (((.(((....))).)))
Tm [1]: 44.3 °C
folding enthalpy [2]: -29.1 kcal/mol

GGACAACGAAAGTTTTCC (((.(((....))).)))
Tm [1]: 41.2 °C
folding enthalpy [2]: -29.2 kcal/mol

GCGGTGCCCGC ((((...))))
Tm [1]: 55.5 °C
folding enthalpy [2]: -19.3 kcal/mol

GCACAGCGAAAGCCATGC (((..((....))..)))
Tm [1]: 38 °C
folding enthalpy [2]: -11.9 kcal/mol

GCGTTCGAAAGAAGTCGC ((((((....)))..)))
Tm [1]: 37.7 °C
folding enthalpy [2]: -26.4 kcal/mol

GTTGAGGGAAACCCCAAC ((((.((....)).))))
Tm [1]: 43.3 °C
folding enthalpy [2]: -26.1 kcal/mol

GTTTAGAAATAAAC (((((....)))))
Tm [1]: 28.4 °C
folding enthalpy [2]: -9.32 kcal/mol

GATCCACTCGTGGATC ((((((....))))))
Tm [1]: 63.2 °C
folding enthalpy [2]: -45.8 kcal/mol
